In general, IC50 refers to the concentration that inhibits the measured activity by half. A high value points to weaker potency.

One data set deals with HCT-116. As to the kind of experiment: Concentration required for growth inhibition of human HCT116 colon tumor cell line […] was determined. The class given is functional, cell-based.
The nature of data set [1]: Concentration required for growth inhibition of vinblastine resistant human lymphoblastic leukemic cell line (CCRF-CEM/VBL) was determined. Type of data set: functional, cell-based. In short, it runs like this:
(§1)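 Drug-resistant human lymphoblastic leukemia sublines (vinblastine-resistant CCRF-CEM/VBL; taxol-resistant CCRF-CEM/taxol). Growth inhibition measured by XTT assay after 72 h incubation, reported as IC50.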

Data set [2] is described as follows: Concentration required for growth inhibition of taxol resistant human lymphoblastic leukemic cell line (CCRF-CEM/taxol) was determined. The class given is functional, cell-based. In short, it runs like this: as §1
For a further data set, the system named is A549. As to the kind of experiment: Concentration required for growth inhibition of […] was determined. Type of data set: functional, cell-based. The note with it: Homo sapiens.
The subject of another data set is CCRF-CEM. As to the kind of experiment: Concentration required for growth inhibition of human lymphoblastic leukemic cell line (CCRF-CEM) was determined. The class given is functional, cell-based. The method in brief:
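Leukemic CCRF-CEM cells and their vinblastine-resistant (CCRF-CEM/VBL) and taxol-resistant (CCRF-CEM/taxol) sublines were incubated for 72 h. Growth inhibition was read by XTT assay and expressed as IC50. For the resistant sublines, fold resistance was calculated relative to the parent CCRF-CEM IC50.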

Data set [3] has as its system Mus musculus. Briefly: Average change in body weight of mice bearing human mammary carcinoma (MX-1) xenograft on 14th day of administration (dose = 1-2 mg/kg). The class given is functional. The method in brief:
(§2)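 Nude mice (n = 3) bearing human MX-1 mammary carcinoma xenografts (Day 0). Intravenous treatment started on D11, when tumors were 80–120 mm3, at 1–2 mg/kg on a Q3D × 7 schedule. Body weight was taken as total body weight minus tumor weight. Animals with excessive tumor burden (>3500 mm3) were sacrificed.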
For orientation: Xenograft models place foreign cells or tissue in a host animal.

Data set [4] concerns Mus musculus. Briefly: Average change in body weight of mice bearing human mammary carcinoma (MX-1) xenograft on 23th day of administration (dose = 1-2 mg/kg). Type of data set: functional. The method in brief:
as §2

The nature of data set [5]: Average tumor size of human mammary carcinoma (MX-1) xenograft in mice on 20th day of administration (dose = 1-2 mg/kg). Type of data set: organism-based. Conditions: mouse, in vivo. The method in brief: (§3)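 Human MX-1 breast carcinoma xenografts in nude mice (n = 3) with tumors established on Day 0. Dosing was iv, 1–2 mg/kg Q3D × 7, beginning D11 at tumor size 80–120 mm3. Tumor size was tracked in mm3, and mice were sacrificed when tumors exceeded 3500 mm3.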

Data set [6] can be described thus: Average tumor size of human mammary carcinoma (MX-1) xenograft in mice on 17th day of administration (dose = 1-2 mg/kg). Type of data set: organism-based. The note with it: mouse, in vivo. The method in brief: as §3
Data set [7] has as its system Mus musculus. As to the kind of experiment: Average change in body weight of mice bearing human mammary carcinoma (MX-1) xenograft on 26th day of administration (dose = 1-2 mg/kg). Type of data set: functional. In short, it runs like this: as §2
Data set [8] has as its system Mus musculus. As to the kind of experiment: Average change in body weight of mice bearing human mammary carcinoma (MX-1) xenograft on 20th day of administration (dose = 1-2 mg/kg). Type of data set: functional. The method in brief:
as §2

Data set [9] can be described thus: Average tumor size of human mammary carcinoma (MX-1) xenograft in mice on 23th day of administration (dose = 1-2 mg/kg). The class given is organism-based. Conditions: mouse, in vivo. The method in brief: as §3
The subject of data set [10] is Mus musculus. Briefly: Average change in body weight of mice bearing human mammary carcinoma (MX-1) xenograft on 17th day of administration (dose = 1-2 mg/kg). Type of data set: functional. The method in brief:
as §2

Regarding `CC[C@]1(O)C[C@@H]2CN(CCc3c([nH]c4ccccc34)[C@@](C(=O)OC)(c3cc4c(cc3OC)N(C)[C@H]3[C@@](O)(C(=O)OC)[C@H](OC(C)=O)[C@]5(CC)C=CCN6CC[C@]43[C@@H]65)C2)C1` [VINBLASTINE], the IC50 in the data set on HCT-116 is 8.7 nM; in data set [1], 540 nM; in data set [2] it was 29 nM; with A549, 9.9 nM; in the data set on CCRF-CEM, 1.2 nM.

For the compound `OCc1cc(Nc2c3ccccc3nc3ccccc23)cc(OCCN(CCCl)CCCl)c1`, the IC50 with HCT-116 worked out at 5.5 nM; in data set [1], 7.5 nM; in data set [2] it was 30 nM; in the data set on A549, 5.6 nM; in the data set on CCRF-CEM, 7 nM. Also, the Weight was 1.2 g in the data set with Mus musculus [3]; -3 g in the data set on Mus musculus [4]; -3.9 g in the data set with Mus musculus [7]; -3 g with Mus musculus [8]; -1.4 g in the data set on Mus musculus [10]. Also, the T/C in data set [5] was 0.17; in data set [6], 0.37; in [9], 0.14.

In the case of `ClCCN(CCCl)CCOc1cccc(Nc2c3ccccc3nc3ccccc23)c1`, the IC50 with CCRF-CEM is 90 nM.

As to `ClCCN(CCCl)CCOc1ccc(Nc2c3ccccc3nc3ccccc23)cc1`, the IC50 in data set [1] came to 60 nM; in data set [2], 60 nM; with CCRF-CEM, 20 nM.

On to `Cc1cccc2c(Nc3cccc(OCCN(CCCl)CCCl)c3)c3cccc(C(=O)NCCN(C)C)c3nc12`, for which the midpoint of inhibition in the data set with CCRF-CEM, the IC50, lay at 3 nM.

Regarding `Cc1cccc2c(Nc3ccc(OCCN(CCCl)CCCl)cc3)c3cccc(C(=O)NCCN(C)C)c3nc12`, the IC50 in the data set with CCRF-CEM was 770 nM.

As for `Nc1cc(CO)cc(Nc2c3ccccc3nc3ccccc23)c1`, the IC50 in data set [1] stood at 1600 nM; in data set [2] it was 600 nM; with A549, 47 nM; with CCRF-CEM, 750 nM.

For `CC(=O)O[C@H]1C(=O)[C@@]2(C)[C@H]([C@H](OC(=O)c3ccccc3)[C@]3(O)C[C@H](OC(=O)[C@H](O)[C@@H](NC(=O)c4ccccc4)c4ccccc4)C(C)=C1C3(C)C)[C@]1(OC(C)=O)CO[C@@H]1C[C@@H]2O` [PACLITAXEL], the IC50 with HCT-116 amounted to 2.6 nM; in [1], 1620 nM; in data set [2] it was 140 nM; in the data set with A549 it was 2.9 nM; in the data set with CCRF-CEM, 1.5 nM.

These data come from ChEMBL document CHEMBL1137839, “Potent antitumor N-mustard derivatives of 9-anilinoacridine, synthesis and antitumor evaluation” (Bioorg Med Chem Lett, 2004).
